Experimental findings from ChEMBL document CHEMBL4196022, “Alkynyl-containing phenylthiazoles: Systemically active antibacterial agents effective against methicillin-resistant Staphylococcus aureus (MRSA)” (Eur J Med Chem, 2018) are described below.

Converted amounts (≈) assume the structure as drawn. The source made the active and inactive calls. The rule behind the calls is not given here.

Data set [1] relates to Staphylococcus aureus. The data set can be described thus: Antibacterial activity against methicillin-resistant Staphylococcus aureus USA300 after 20 hrs by broth microdilution assay. The note with it: USA300, 20 h. The data set is classed as functional. In a few lines: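 Broth microdilution per CLSI in cation-adjusted Mueller Hinton broth. Compounds serially diluted, in triplicate. Incubation at 37 °C for at least 20 hours. MIC taken as the lowest concentration with no visible bacterial growth.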

Data set [2] has as its system Staphylococcus aureus. The data set can be described thus: Bactericidal activity against methicillin-resistant Staphylococcus aureus NRS107 up to 18 hrs by broth microdilution assay. It is filed as functional. The following applies: NRS107, 18 h, read-out: MBC99.9. For orientation: In broth dilution the organism is exposed to a series of concentrations in liquid medium.

Data set [3] concerns Staphylococcus aureus. The data set can be described thus: Bactericidal activity against methicillin resistant vancomycin-resistant Staphylococcus aureus VRS10 up to 18 hrs by broth microdilution assay. The following applies: VRS10, 18 h, read-out: MBC99.9. The data set is classed as functional.
Data set [4] concerns Staphylococcus aureus. The data set can be described thus: Potency index, ratio of vancomycin MIC to compound MIC for antibacterial activity against vancomycin-resistant Staphylococcus aureus VRS12. It is filed as functional.
Data set [5] concerns Staphylococcus aureus. The data set can be described thus: Bactericidal activity against methicillin-resistant Staphylococcus aureus NRS123 (USA400) at 4 times MIC after 24 hrs by time kill assay. It is filed as functional, organism-based.
The test system of another data set is J774. Briefly: Cytotoxicity against mouse J774 cells assessed as reduction in cell viability up to 8 ug/ml after 24 hrs by MTS assay. It is filed as cell-based. The following applies: j774, 24 h. In a few lines:
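J774 murine macrophages were grown in DMEM with 10% FBS at 37 °C, 5% CO2. Compounds were tested at 8, 16 and 32 μg/mL in triplicate for 24 h, with a DMSO-matched control. MTS was added for 4 h and absorbance read at 490 nm. Viability is given as % of DMSO control (mean ± SD); Student t-test with Holm-Sidak test.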
(Tetrazolium assays rely on reduction of a dye to a coloured formazan, in cell work by metabolically active cells.)

The test system of data set [6] is Staphylococcus aureus. Briefly: Antibacterial activity against methicillin-resistant Staphylococcus aureus NRS123 (USA400) infected in mouse J774 cells at 8 ug/ml after 24 hrs. The data set is classed as functional, organism-based. In a few lines:
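J774 macrophages grown in DMEM with 10% FBS at 37 °C, 5% CO2. Infected with USA400 at MOI ~100:1 for 1 h, then washed with gentamicin 50 μg/mL. Treated in triplicate wells for 24 h, washed with gentamicin again and lysed with 0.1% Triton X-100. Lysate plated on tryptic soy agar for 18–22 h; CFU/mL counted.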

A further data set concerns HRT-18 cell line. The data set can be described thus: Cytotoxicity against human HRT18 cells assessed as reduction in cell viability up to 32 ug/ml after 2 hrs by MTS assay. The data set is classed as cell-based. The note with it: hrt-18, 2 h.
Data set [7] can be described thus: Selectivity index, ratio of toxic concentration for human HRT18 cells to MIC for methicillin-resistant Staphylococcus aureus. It is filed as toxicity. The following applies: read-out: Selectivity Index.
Data set [8] has as its target T1, Undecaprenyl-diphosphatase (Escherichia coli (strain K12), UniProt P60932).
T1 sequence (P60932 whole entry): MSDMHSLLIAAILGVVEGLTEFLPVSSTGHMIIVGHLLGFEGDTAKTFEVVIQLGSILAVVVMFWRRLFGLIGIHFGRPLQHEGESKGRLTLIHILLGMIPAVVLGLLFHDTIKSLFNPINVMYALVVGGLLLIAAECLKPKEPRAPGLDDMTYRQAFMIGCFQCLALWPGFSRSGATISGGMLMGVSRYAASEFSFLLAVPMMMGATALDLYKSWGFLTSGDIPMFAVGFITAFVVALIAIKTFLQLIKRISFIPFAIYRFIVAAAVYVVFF
The data set can be described thus: Inhibition of Escherichia coli UPPP expressed in Escherichia coli C41(DE3) using FPP as substrate preincubated for 15 mins followed by substrate addition measured after 20 mins by malachite green assay.

For data set [9], the target named is T2, Farnesyl pyrophosphate synthase (Homo sapiens, UniProt P14324).
T2 sequence (P14324 whole entry): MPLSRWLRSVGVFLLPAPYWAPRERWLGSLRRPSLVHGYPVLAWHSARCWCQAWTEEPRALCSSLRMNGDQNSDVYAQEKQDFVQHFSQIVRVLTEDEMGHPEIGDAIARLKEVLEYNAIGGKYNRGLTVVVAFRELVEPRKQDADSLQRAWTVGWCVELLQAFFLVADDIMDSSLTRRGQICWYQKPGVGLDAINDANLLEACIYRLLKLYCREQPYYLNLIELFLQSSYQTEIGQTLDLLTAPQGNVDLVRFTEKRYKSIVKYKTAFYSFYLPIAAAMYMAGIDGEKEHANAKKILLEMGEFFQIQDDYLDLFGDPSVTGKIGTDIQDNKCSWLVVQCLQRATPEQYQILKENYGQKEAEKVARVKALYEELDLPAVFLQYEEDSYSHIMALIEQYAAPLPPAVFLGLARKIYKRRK
Briefly: Inhibition of human FPPS.

Data set [10] is described as follows: Induction of proton motive force collapse in Escherichia coli inverted membrane vesicle in presence of ATP-driven PMF generation system by ACMA-based fluorescence assay. The data set is classed as functional, cell membranes. In a few lines: (§1)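 E. coli inverted membrane vesicles had proton motive force generated either by ATP or by succinate/O2. PMF collapse was followed as a dose response to give EC50, with CCCP as the reference uncoupler.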

Data set [11] is described as follows: Induction of proton motive force collapse in Escherichia coli inverted membrane vesicle in presence of succinate/O2-driven PMF generation system by ACMA-based fluorescence assay. The data set is classed as functional, cell membranes. Put shortly: as §1
Data set [12] deals with Staphylococcus aureus. The data set can be described thus: Inhibition of UPPS/UPPP in vancomycin-resistant Staphylococcus aureus VRS10 assessed as potentiation of vancomycin-induced antibacterial activity by measuring fold reduction in vancomycin MIC at 0.5 times MIC preincubated for 30 mins followed by vancomycin addition measured after 20 to 22 hrs by broth microdilution assay relative to control. Put shortly: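 VRS10 suspension pre-exposed to compound at ½ × MIC for 30 min at room temperature. […] Incubation at 37 °C for 20–22 h before the MIC was read; untreated bacteria served as control.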

Data set [13] is described as follows: Apparent permeability from basolateral to apical side in human Caco2 cells at 10 uM after 60 mins by LC-MS/MS analysis. It is filed as ADME, cell-based. The note with it: caco-2, 1 h. A general note: Caco-2 cells form a polarised layer with tight junctions and transporters.
Data set [14] deals with Rattus norvegicus. Briefly: Half life in Sprague-Dawley rat at 2 uM administered as single iv bolus dose by LC-MS/MS analysis. The note with it: in vivo. The data set is classed as ADME, organism-based. Put shortly: (§2)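 Male naïve Sprague-Dawley rats (three animals) received an IV bolus of a 2 μM solution. EDTA-K2 blood was sampled over 12 h post dose. Plasma was protein-precipitated with acetonitrile and quantified by LC/MS/MS. Parameters came from two-compartmental pharmacokinetic analysis.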

Data set [15] can be described thus: Terminal phase volume of distribution in Sprague-Dawley rat at 2 uM administered as single iv bolus dose by LC-MS/MS analysis. The data set is classed as ADME, organism-based. The note with it: in vivo, read-out: Vbeta. Put shortly: as §2
Data set [16] concerns Rattus norvegicus. Briefly: Volume of distribution at steady state in Sprague-Dawley rat at 2 uM administered as single iv bolus dose by LC-MS/MS analysis. The data set is classed as ADME, organism-based. The following applies: in vivo. In a few lines: as §2
Data set [17] concerns Staphylococcus aureus. Briefly: Antibacterial activity against methicillin-resistant Staphylococcus aureus USA300 infected in Caenorhabditis elegans AU37 assessed as reduction in bacterial burden at 20 ug/ml after 18 hrs relative to control. The arrangement: scale not given: the % may be the effect or the level left. It is filed as functional. Put shortly: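 L4-stage C. elegans AU37 infected on USA300 lawns for 6 h and washed with M9 buffer. 25–30 worms per well exposed to 20 μg/mL for 18 h, in triplicate. Worms then lysed and plated on TSA with 5 μg/mL nalidixic acid for 17 h at 37 °C. CFU per worm expressed as % reduction versus PBS.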

In general, MIC refers to the lowest concentration found to suppress growth. For orientation: IC50 means the concentration that inhibits the measured activity by half. Broadly, the EC50 is the concentration needed to bring the measured effect to its halfway point. Usually Papp stands for the rate of passage across a membrane or cell layer, normalised by area and donor concentration. By Vdss is commonly meant the apparent volume that relates the amount in the body to the concentration in plasma or blood. Regarding `C/C(=N\NC(=N)N)c1sc(-c2ccc(C#CC3CC3)cc2)nc1C`, inhibition of growth in the data set with Staphylococcus aureus [1] (MIC) required 2 µg/mL (≈ 5.93 µM). The MBC worked out at 2 µg/mL (≈ 5.93 µM) in the data set with Staphylococcus aureus [2] and 4 µg/mL (≈ 11.9 µM) in the data set with Staphylococcus aureus [3]. Besides, the Ratio in the data set with Staphylococcus aureus [4] came out at 8. In the data set on Staphylococcus aureus [5], the result was Active. In addition, the Activity entry in the data set with J774 was “Non-Toxic”; in the data set on HRT-18 cell line, “Non-Toxic”; with Staphylococcus aureus [17] it was 90%. Moreover, in the data set on Staphylococcus aureus [6], the outcome was inactive. Besides, the selectivity ratio in data set [7] fell in the range of 7 to 31. For the same compound, the midpoint of inhibition in [8], the IC50, lay at 8.1 µM. Besides, the “inhibition (INH)” value in data set [9] was “Not Active”. Besides, the EC50 in data set [10] was found to be 24 µM; in data set [11], 28 µM. Besides, the fold change (FC) with Staphylococcus aureus [12] was determined as 512. Moreover, the Papp in data set [13] amounted to 0.35 ×10⁻⁶ cm/s. This compound registered a t1/2 with Rattus norvegicus [14] of 4.43 h. Further, in data set [15], the Vd at 2 µM was 18.5 L. The volume of distribution (Vdss) in the data set with Rattus norvegicus [16] is 5.51 L.
